Reference: PMC10077566 (ACS Omega, 2023)

Columns and labels:
[1] = tested on: primary mouse neurons; assay: MTT cytotoxicity / cell viability, noncancer cells; assay type: cell-based; conditions: 24 h, n = 3
Procedure, shortened: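 Primary mouse neurons were grown in serum-free DMEM/F12-based neural medium with L-glutamine, HEPES, penicillin/streptomycin and supplement. They were plated at 1×10^4 cells/well and allowed to spread for 24 h at 37 °C, 5% CO2, then treated with the test compound at 2 or 10 μM for 24 h. MTT was added for 4 h, then solubilizing solution for 4 h. Absorbance was read at 560 and 590 nm. Runs were in triplicate, with Student's t tests.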

[2] = tested on: U-87-MG spheroids; assay: Calcein-AM spheroid viability assay; assay type: cell-based, human; conditions: 10 μM, 24 h; six-day old spheroids, 10000 cells/well
Procedure, shortened: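 Six-day-old U-87-MG spheroids seeded at 10000 cells/well in U-bottom low-attachment 24-well plates from monolayers grown to 70% confluence, in serum-free B27 neuronal basal medium or FBS-supplemented EMEM, with medium changed every 3 days. Exposed to the test compound at 10 μM for 24 h, moved to a fresh plate, washed three times with assay buffer, then stained with 3 μM Calcein-AM for 1 h at 37 °C. Imaged by fluorescence.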

[3] = tested on: U-87-MG cells; assay: Annexin V FITC-propidium iodide apoptosis assay, FACS; assay type: cell-based, human; conditions: Annexin V FITC/PI quadrant
[4] = molecular target: FABP3 (U-87-MG cells) (Homo sapiens, UniProt P05413); assay: FABP3-mediated internalization, antibody labeling and FACS; assay type: cell-based; conditions: serum-free, 10 μM, FACS, Coralite 594-conjugated FABP3 antibody
FABP3 (U-87-MG cells), sequence (P05413 whole entry): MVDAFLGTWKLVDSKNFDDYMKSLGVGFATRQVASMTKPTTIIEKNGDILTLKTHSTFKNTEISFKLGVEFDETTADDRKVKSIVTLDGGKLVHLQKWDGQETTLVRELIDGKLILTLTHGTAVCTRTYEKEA
Procedure, shortened: (§1)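 Cells were kept in serum-free neuronal basal medium with B27 and seeded at 1×10^4 cells/well in 6-well plates, then left to spread for 4 h at 37 °C, 5% CO2. They were incubated with Coralite 594-conjugated anti-FABP3 mouse antibody, then with the test compound (10 μM) for 24 h. Cells were trypsinized, pelleted at […] for 5 min, resuspended in FACS buffer and filtered. Flow cytometry used 582 nm excitation.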

[5] = molecular target: FABP3 (U-138-MG cells) (Homo sapiens, UniProt P05413); assay: as above; assay type: cell-based; conditions: serum-free, 10 μM, FACS, Coralite 594-conjugated FABP3 antibody
FABP3 (U-138-MG cells), sequence (P05413 whole entry): as above
Procedure, shortened: as §1

| FABP3-mediated internalization [4] | FABP3-mediated internalization [5] | Molecule | cell viability ([1]; 2 μM) | cell viability ([1]; 10 μM) | spheroid viability, Calcein-AM fluorescence [2] | necrotic cells ([3]; 2 μM) | necrotic cells ([3]; 10 μM) |
| --- | --- | --- | --- | --- | --- | --- | --- |
|  |  | COc1cccc2c1C(=O)c1c(O)c3c(c(O)c1C2=O)C[C@@](O)(C(=O)CO)C[C@@H]3O[C@H]1C[C@H](N)[C@H](O)[C@H](C)O1 [DOX, doxorubicin] | 49.3% | 27.2% | scattered viable cells were seen throughout the spheroid | 7.2% | 24% |
| did not show internalization | did not show internalization | ACGLSGLCVAK [A-COOP-K] |  |  |  |  |  |
